# Assay outcomes deposited in PubChem BioAssay by The Scripps Research Institute Molecular Screening Center.
# This is a sample that favours compounds with a hit; in the whole collection about 4.5% have one here.
# TAAR1 ag = human TAAR1 agonists, primary screen, Fluo-8 calcium fluorescence, CHO RD-HGA16 cells; Trace amine-associated receptor 1 (Homo sapiens), Q96RJ0; activation, % at 3 µM; 360,000 compounds, 0.99% hits; vehicle wells 0%, saturating PEA agonist 100%;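 active = activation above the mean activation of all test compounds in the run plus 3 SD, cut at about 38% in these data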
# Target sequence (Q96RJ0 whole entry, looked up): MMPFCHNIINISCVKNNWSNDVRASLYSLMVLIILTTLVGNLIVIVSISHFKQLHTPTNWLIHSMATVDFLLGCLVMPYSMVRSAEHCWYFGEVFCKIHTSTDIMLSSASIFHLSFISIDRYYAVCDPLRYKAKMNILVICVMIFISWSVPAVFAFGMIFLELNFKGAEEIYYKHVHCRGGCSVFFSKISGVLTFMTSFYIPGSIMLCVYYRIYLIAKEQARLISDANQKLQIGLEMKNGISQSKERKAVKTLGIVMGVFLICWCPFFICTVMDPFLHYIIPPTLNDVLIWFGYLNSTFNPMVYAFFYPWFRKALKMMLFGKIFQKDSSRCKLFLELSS
#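 test system = CHO RD-HGA16 cells carrying human TAAR1 plus Gα16 | schedule = 17-24 h seeding, 75 min 37 °C dye, 30 min RT | compound dosing = 3 µM single concentration | control set = DMSO and PEA EC100 | replicates = n 1 | signal = Fluo-8 fluorescence, 5 s baseline then 140 s kinetic read | measure = percent activation vs PEA EC100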
# OX1R antag-1 = OX1R (HCRTR1) antagonists, primary screen, fluorescence, CHO/OX1R cells, Fluo-8 calcium, orexin A; Orexin/Hypocretin receptor type 1 (Homo sapiens), O43613; Fluo-8 calcium fluorescence; inhibition, % at 5 µM; 330,000 compounds, 0.43% hits;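 active = inhibition above its plate's threshold, mean inhibition of all tested compounds on the plate plus 3 SD, cut at about 37% in these data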
# GPR7 antagonist = GPR7 receptor antagonists, primary screen, cell-based, fluorescence, single concentration; GPR7-expressing cells, fluorescence antagonist assay; inhibition, % at 4.4 µM; 290,000 compounds, 1.1% hits; AID 1861, 2009; in the data active = inhibition above about 16%, passing the limit was not always enough;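 note: cells stimulated with the agonist NPW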
# Target sequence (P48145 whole entry, looked up): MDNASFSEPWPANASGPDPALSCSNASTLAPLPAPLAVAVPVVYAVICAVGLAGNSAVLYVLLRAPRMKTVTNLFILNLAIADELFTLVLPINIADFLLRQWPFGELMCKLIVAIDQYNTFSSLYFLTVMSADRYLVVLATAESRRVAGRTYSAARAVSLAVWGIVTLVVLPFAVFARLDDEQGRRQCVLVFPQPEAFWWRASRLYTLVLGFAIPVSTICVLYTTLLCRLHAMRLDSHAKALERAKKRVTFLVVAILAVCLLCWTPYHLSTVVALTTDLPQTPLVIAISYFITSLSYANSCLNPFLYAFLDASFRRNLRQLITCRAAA
# TAAR1 antag = human TAAR1 antagonists, primary screen, Fluo-8 calcium fluorescence, CHO RD-HGA16 cells; Trace amine-associated receptor 1 (Homo sapiens), Q96RJ0; antagonist; inhibition, % at 3 µM; 360,000 compounds, 1.5% hits; AID 624466, 2012;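 active = inhibition above a per-plate cutoff, the mean inhibition of test compounds on that plate plus 3 SD, cut at about 49% in these data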
#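 Test system – hTAAR1-expressing CHO RD-HGA16 cells, Gα16-coupled · Also added – β-PEA at EC80 concentration, post-compound challenge · Compound – 3 µM, single point · Incubation – dye loading 75 min at 37 °C, then 30 min room temperature · Measured by – Fluo-8 intracellular calcium dye fluorescence, real-time kinetic reads · Benchmarks – vehicle and agonist controls · Replicates – singlicate, one well per test compound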
# CHO parental Ca = ATP-evoked calcium signal inhibitors, parental CHO, primary screen, counter-screen for OX1R antagonist project, cell-based, fluorescence, Fluo-8 calcium dye | parental CHO-K1, ATP-induced calcium, Fluo-8 fluorescence | inhibition, % at 5.6 µM | 330,000 compounds, 0.63% hits;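 active = inhibition above that plate's mean sample inhibition plus 3 SD, cut at about 26% in these data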
#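 Test system: untransfected parental CHO cell line. Compound: one dose, 5.6 µM nominal. Detection: intracellular calcium via Fluo-8 no-wash fluorescent dye. Measure: % inhibition. Benchmarks: ATP-challenged DMSO wells low, unchallenged DMSO wells high.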
# OX1R antag-2 = antagonists of human orexin 1 receptor (OX1R). Orexin/Hypocretin receptor type 1 (Homo sapiens), O43613. inhibition, % at 6.6 µM. 330,000 compounds, 1.8% hits. OX1R-expressing cells, FRET antagonist read-out; in the data active = inhibition mostly above about 38%, no sharp cut-off; inactive = mostly below about 40%
# Numbers stand for hits; i = inactive; nt = no result shown.
SMILES,TAAR1 ag,OX1R antag-1,GPR7 antagonist,TAAR1 antag,CHO parental Ca,OX1R antag-2
Cc1cc(/C=C2/C(=N)N3C(=NC2=O)SN=C3S(C)(=O)=O)c(C)n1-c1ccc(F)cc1,i,i,i,i,i,i
CCS(=O)(=O)N(C)C[C@@H]1OCc2ccccc2-c2c(n(C)c3ccccc23)C(=O)N([C@H](C)CO)C[C@@H]1C,i,nt,nt,i,nt,nt
CCCCNC(=O)c1nc(C2CCNCC2)oc1-c1ccccc1,i,nt,nt,i,nt,nt
Cc1cccc(C)c1NC(=O)C1(C)CSCC(=O)N1CCCN1CCOCC1 (centres undefined),i,nt,nt,i,nt,nt
Cc1cc2occ(CC(=O)N(C)CC(=O)Nc3ccccc3Cl)c2cc1C,i,i,nt,i,i,54.0
COCc1[nH]nc2c1C(c1ccc(F)cc1)N(Cc1ccccc1)C2=O (centres undefined),i,nt,nt,i,nt,nt
Oc1[nH]c2ccccc2c1N=Nc1ccccc1F,39,i,i,i,i,i
CC1Cc2ccccc2N1C(=O)CN(C)S(=O)(=O)c1cccc2cccnc12 (centres undefined),i,i,i,i,i,56.4
CC1Nc2ncnc(N3CCc4ccccc4C3)c2N(Cc2ccc(Cl)cc2)C1=O (centres undefined),nt,i,nt,nt,i,i
Cc1ccc(C(=O)Nc2ccc(C(=O)N/N=C/c3ccccn3)cc2)cc1,i,i,i,i,35,i
COc1ccc(C(=O)CSc2nnc(-c3cc4ccccc4cc3O)n2Cc2ccco2)cc1,i,i,i,i,i,53
COc1cc(OC)nc(Nc2nc(C(N)Cc3ccc(Cl)cc3)cs2)n1 (centres undefined),46.8,nt,nt,i,nt,nt
O=C(Nc1nc(-c2ccccc2Cl)cs1)c1cccnc1,41,i,i,i,i,i
COc1cccc(C(=O)OCC(=O)c2c(N)n(C)c(=O)n(C)c2=O)c1,i,i,nt,i,i,i
O=C(CN1C(=O)c2ccc([N+](=O)[O-])cc2C1=O)Nc1ccccc1N1CCCC1,i,i,nt,i,i,51.9
O=C1CCCN1CCCNc1ncccc1[N+](=O)[O-],i,i,i,i,i,43
Cc1ccc(S(=O)(=O)N2CCCCC2)cc1NCC(=O)Nc1ccc(Br)cc1F,i,nt,nt,57,nt,nt
Clc1ccc(-c2nnnn2-c2ccc(Cl)cc2)cc1,i,i,i,i,i,i
Cc1ccc(S(=O)(=O)Nc2cc(Cl)ccc2-n2cncn2)cc1,i,i,nt,i,i,i
COc1cccc(NC(=O)Cn2c3ccccc3c3nc4n(c(=O)c32)CCCS4)c1,i,i,i,i,i,37
O=C(O)CN1CCNCCN(CC(=O)O)CCNCC1,i,nt,nt,i,nt,nt
COc1ccc(OC)c(/C=N\NC(=O)c2cc3c(ccc4ccccc43)o2)c1,i,i,i,i,i,73.4
Cc1ccc(CN2CCC=CS2(=O)=O)cc1,i,nt,nt,i,nt,nt
Nc1[nH]c(C(=O)c2ccccc2)c(-c2ccc(Cl)cc2)c1C(=O)c1c[nH]c2ccccc12,i,nt,nt,i,nt,nt
O=C(c1cc2nc(-c3ccc(F)cc3)cc(C(F)(F)F)n2n1)N1CCCCC1c1cccnc1 (centres undefined),i,i,i,i,42,i
SMILES,TAAR1 ag,OX1R antag-1,GPR7 antagonist,TAAR1 antag,CHO parental Ca,OX1R antag-2
Cc1onc(-c2ccccc2)c1C(=O)OCC(=O)NC(=O)c1ccccc1,i,i,nt,i,i,i
Cc1ccc2nc(SCC(=O)Nc3cc(C(C)(C)C)nn3-c3ccccc3)[nH]c2c1,i,i,i,i,i,i
O=C(CN1C(=O)NC2(CCCC2)C1=O)NCCN1C(=O)S/C(=C\c2ccccc2F)C1=O,i,i,nt,i,i,51.1
Cc1ccc2nc(SCC(=O)c3ccc(Cl)s3)[nH]c2c1,i,i,i,i,i,56.4
Clc1cccc(Cl)c1/C=C/c1nc2ccccc2[nH]1,nt,i,i,nt,i,49.8
CN(C)c1ccc(/C=C/c2cccc[n+]2[O-])cc1,i,i,i,i,i,i
COc1ccc(N2CCN(C(=O)c3ccc(CS(=O)(=O)c4ccc(OC)cc4)o3)CC2)cc1,i,i,i,i,i,i
O=C(CSc1nc2ccc(NC(=O)CSc3nnnn3Cc3ccccc3)cc2s1)Nc1ccccc1,i,i,i,i,i,i
CC(=O)Nc1ccc(S(=O)(=O)N2CCN(CC(=O)N3CCOCC3)CC2)cc1,i,i,20.0,i,i,i
COCCN(Cc1nc2ccccc2c(=O)[nH]1)C(=O)COc1ccccc1-c1ccccc1,i,nt,nt,i,nt,nt
CCOc1ccc(NC(=O)CSCc2cnn(-c3ccccc3)c2-n2cccc2)cc1,i,i,i,i,i,76
O=C(Nc1ccc2c(c1)OCCO2)c1ccc(Br)c(S(=O)(=O)N2CCOCC2)c1,i,nt,i,54.0,nt,nt
CCOC(=O)/C(C#N)=C\c1ccc(OC)c(OC)c1,i,i,i,i,i,i
CCCCCCN1C[C@@H](O)[C@H](n2cc(COC(=O)c3ccccc3)nn2)C[C@@H]1c1ccc(OC)cc1,i,nt,nt,i,nt,nt
CCOCCCNc1nc(C(F)(F)F)nc2c1nnn2Cc1ccccc1Cl,i,i,i,i,i,i
Cn1cccc1C(=O)NC(=O)COC(=O)c1ccccc1O,i,i,i,i,i,i
Cc1ccsc1C(=O)N1CCCC(C)(C(=O)O)C1 (centres undefined),i,nt,nt,i,nt,nt
O=C(C1CCCO1)N1CCN(Cc2c(O)ccc3ccccc23)CC1 (centres undefined),i,i,i,i,28.9,i
COc1cccc(CC(=O)Nc2nc(-c3ccc(F)c(F)c3)cs2)c1,i,i,i,52,i,i
O=C(C[C@H]1C/C=C\CC[C@H](Cc2ccc(F)cc2)C(=O)O[C@H](c2ccccc2)CNC1=O)N[C@H](CO)Cc1ccccc1,i,i,nt,55,i,i
CC1CCCC(C)N1C(=O)COC(=O)c1ccc([N+](=O)[O-])o1 (centres undefined),i,i,nt,i,i,39.3
OC(c1ccccc1)(c1nc(-c2ccccc2)cs1)C(F)(F)F (centres undefined),i,nt,nt,i,nt,nt
Cc1cc(N)n2nc(C)c(-c3ccccc3)c2n1,i,i,i,i,i,63.5
O=C(NCCc1ccccc1)/C(=C\c1ccc([N+](=O)[O-])cc1)NC(=O)c1ccco1,i,i,i,i,i,i
CCCc1c(-c2ccc(Cl)cc2)ncn1Cc1ccccc1OC,i,nt,nt,i,nt,nt
